Test results as given in ChEMBL document CHEMBL4368894, “Fluorine substituted methoxyphenylalkyl amides as potent melatonin receptor agonists” (Medchemcomm, 2019).
Calls of active or inactive are those of the source. The calls are words filed in the database; no cut-off is given here.

Columns and labels:
[1] = target: T1, Melatonin receptor type 1C (Xenopus laevis, UniProt P49219); assay: Agonist activity at Melatonin receptor type 1C in Xenopus laevis melanophores assessed as induction of pigment aggregation response by microtiter plate reader based absorbance detection assay
T1 sequence (P49219 whole entry): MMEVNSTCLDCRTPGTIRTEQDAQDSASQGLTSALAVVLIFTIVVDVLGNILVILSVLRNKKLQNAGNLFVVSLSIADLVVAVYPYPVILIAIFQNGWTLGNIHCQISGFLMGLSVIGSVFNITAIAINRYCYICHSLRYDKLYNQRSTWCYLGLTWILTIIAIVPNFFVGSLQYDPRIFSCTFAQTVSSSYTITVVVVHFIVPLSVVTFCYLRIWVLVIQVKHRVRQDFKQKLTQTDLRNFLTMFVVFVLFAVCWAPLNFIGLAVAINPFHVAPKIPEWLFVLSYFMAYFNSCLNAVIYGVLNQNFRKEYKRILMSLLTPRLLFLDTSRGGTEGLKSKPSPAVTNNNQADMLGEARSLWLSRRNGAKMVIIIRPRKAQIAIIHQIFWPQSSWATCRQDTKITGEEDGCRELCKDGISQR
Outline: (§1)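 Cultured melanophores (about 6-8 x 10³ per well) switched to 0.7 x L-15 medium with 1 mg·mL⁻¹ bovine albumin 1 h before concentration-response runs, in which pigment stays dispersed. Aggregation read as absorbance at 630 nm before and after drug, expressed as fractional change 1-(A_f/A_i). Drugs diluted fresh from 10⁻² M methanol or DMSO stocks; final solvent at most 1% v/v.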

[2] = target: T2, Melatonin receptor type 1C (Xenopus laevis) (UniProt P49219); assay: Agonist activity at Melatonin receptor type 1C in Xenopus laevis melanophores assessed as induction of pigment aggregation response by microtiter plate reader based absorbance detection assay relative to melatonin; outline: as §1
T2 sequence (whole entry): T1 sequence (P49219 whole entry)

[3] = target: T2, Melatonin receptor type 1C (Xenopus laevis); assay: Antagonist activity at Melatonin receptor type 1C in Xenopus laevis melanophores assessed as inhibition of melatonin-induced pigment aggregation response up to 10^-4M pre-incubated 60 mins before melatonin addition by microtiter plate reader based absorbance detection assay
[4] = target: T2, Melatonin receptor type 1C (Xenopus laevis); assay: Antagonist activity at Melatonin receptor type 1C in Xenopus laevis melanophores assessed as inhibition of melatonin-induced pigment aggregation response pre-incubated 60 mins before melatonin addition by microtiter plate reader based absorbance detection assay; set-up: concentration or dose not given beside the values
Outline: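 Melanophores pre-equilibrated 1 h in 0.7 x L-15 medium containing 1 mg·mL⁻¹ bovine albumin. Antagonist (10⁻⁵ M) added 60 min ahead of melatonin, and melatonin concentration-response curves run with and without it. Pigment aggregation read as 630 nm absorbance change, 1-(A_f/A_i). pK_B taken as log(concentration ratio – 1) – log[antagonist]. Solvent at most 1% v/v.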

## COc1ccc(CCCNC(C)=O)cc1F
[1]
  EC50: 1820 nM
[2]
  Efficacy: 79%
[3]
  inhibition: inactive

## CCC(=O)NCC(C)(C)c1cc(OC)ccc1F
[1]
  EC50: 269 nM
[2]
  Efficacy: 100%
[3]
  inhibition: inactive

## CCC(=O)NCc1ccc(OC)c(F)c1
[1]
  EC50: 1050 nM
[2]
  Efficacy: 51%
[4]
  inhibition: 24%

## CCCC(=O)NCCCc1ccc(OC)c(F)c1
[1]
  EC50: 417 nM
[2]
  Efficacy: 73%
[4]
  inhibition: 19%

## COc1cc(CCNC(C)=O)ccc1F
[1]
  EC50: 275 nM
[2]
  Efficacy: 100%
[3]
  inhibition: inactive

## CCC(=O)NCC(C)(C)c1ccc(F)c(OC)c1
[1]
  EC50: 0.537 nM
[2]
  Efficacy: 100%
[3]
  inhibition: inactive

## CCCC(=O)NCCCc1cc(OC)ccc1F
[1]
  EC50: 9.55 nM
[2]
  Efficacy: 100%
[3]
  inhibition: inactive

## COc1cc(C(C)(C)CNC(C)=O)ccc1F
[1]
  EC50: 1.82 nM
[2]
  Efficacy: 100%
[3]
  inhibition: inactive

## CCCC(=O)NCCCc1ccc(F)c(OC)c1
[1]
  EC50: 0.891 nM
[2]
  Efficacy: 89%
[3]
  inhibition: inactive

## CCCC(=O)NC(C)Cc1ccc(F)c(OC)c1 (stereo not drawn)
[1]
  EC50: 105 nM
[2]
  Efficacy: 89%
[3]
  inhibition: inactive

## CCCC(=O)NCc1ccc(OC)c(F)c1
[1]
  EC50: 661 nM
[2]
  Efficacy: 57%
[4]
  inhibition: 37%

## COc1ccc2[nH]cc(CCNC(C)=O)c2c1 [MELATONIN]
[1]
  EC50: 0.123 nM

## CCCC(=O)NCC(C)(C)c1ccc(F)c(OC)c1
[1]
  EC50: 0.0229 nM
[2]
  Efficacy: 100%
[3]
  inhibition: inactive

## COc1cc(CNC(C)=O)ccc1F
[1]
  EC50: 2090 nM
[2]
  Efficacy: 83%
[3]
  inhibition: inactive

## CCC(=O)NCCc1ccc(OC)c(F)c1
[1]
  EC50: 1350 nM
[2]
  Efficacy: 80%
[3]
  inhibition: inactive

## COc1ccc(F)c(C(C)(C)CNC(C)=O)c1
[1]
  EC50: 182 nM
[2]
  Efficacy: 100%
[3]
  inhibition: inactive

## CCC(=O)NCC(C)(C)c1ccc(OC)c(F)c1
[1]
  EC50: 93.3 nM
[2]
  Efficacy: 100%
[3]
  inhibition: inactive

## COc1ccc(CNC(C)=O)cc1F
[1]
  EC50: 1510 nM
[2]
  Efficacy: 77%
[3]
  inhibition: inactive

## CCC(=O)NCCc1ccc(F)c(OC)c1
[1]
  EC50: 85.1 nM
[2]
  Efficacy: 100%
[3]
  inhibition: inactive

## COc1ccc(F)c(CCNC(C)=O)c1
[1]
  EC50: 2450 nM
[2]
  Efficacy: 100%
[3]
  inhibition: inactive

## CCC(=O)NCCCc1ccc(F)c(OC)c1
[1]
  EC50: 1.1 nM
[2]
  Efficacy: 89%
[3]
  inhibition: inactive

## CCC(=O)NCc1ccc(F)c(OC)c1
[1]
  EC50: 2880 nM
[2]
  Efficacy: 86%
[3]
  inhibition: inactive

## CCC(=O)NCc1cc(OC)ccc1F
[1]
  EC50: 2400 nM
[2]
  Efficacy: 69%
[4]
  inhibition: 23%

## COc1ccc(F)c(CCCNC(C)=O)c1
[1]
  EC50: 20.4 nM
[2]
  Efficacy: 100%
[3]
  inhibition: inactive

## COc1ccc(F)c(CNC(C)=O)c1
[1]
  EC50: 1950 nM
[2]
  Efficacy: 100%
[3]
  inhibition: inactive

## CCCC(=O)NCCc1cc(OC)ccc1F
[1]
  EC50: 251 nM
[2]
  Efficacy: 100%
[3]
  inhibition: inactive

## COc1cc(CCCNC(C)=O)ccc1F
[1]
  EC50: 3.89 nM
[2]
  Efficacy: 92%
[3]
  inhibition: inactive

## COc1ccc(CCNC(C)=O)cc1F
[1]
  EC50: 2400 nM
[2]
  Efficacy: 80%
[3]
  inhibition: inactive

## CCCC(=O)NCCc1ccc(OC)c(F)c1
[1]
  EC50: 1200 nM
[2]
  Efficacy: 52%
[4]
  inhibition: 48%

## CC(=O)NCCc1c(Cc2ccccc2)[nH]c2ccccc12
[4]
  inhibition: 100%

## CCCC(=O)NCc1cc(OC)ccc1F
[1]
  EC50: 1350 nM
[2]
  Efficacy: 43%
[4]
  inhibition: 44%

## CCC(=O)NCCc1cc(OC)ccc1F
[1]
  EC50: 794 nM
[2]
  Efficacy: 100%
[3]
  inhibition: inactive

## CCCC(=O)NCC(C)(C)c1ccc(OC)c(F)c1
[1]
  EC50: 79.4 nM
[2]
  Efficacy: 100%
[3]
  inhibition: inactive

## CCCC(=O)NCCc1ccc(F)c(OC)c1
[1]
  EC50: 66.1 nM
[2]
  Efficacy: 100%
[3]
  inhibition: inactive

## CCC(=O)NCCCc1ccc(OC)c(F)c1
[1]
  EC50: 871 nM
[2]
  Efficacy: 78%
[4]
  inhibition: 8%

## CCC(=O)NCCCc1cc(OC)ccc1F
[1]
  EC50: 3.72 nM
[2]
  Efficacy: 100%
[3]
  inhibition: inactive

## CCCC(=O)NCc1ccc(F)c(OC)c1
[1]
  EC50: 2510 nM
[2]
  Efficacy: 75%
[3]
  inhibition: inactive

## CCCC(=O)NCC(C)(C)c1cc(OC)ccc1F
[1]
  EC50: 97.7 nM
[2]
  Efficacy: 100%
[3]
  inhibition: inactive

## COc1ccc(C(C)(C)CNC(C)=O)cc1F
[1]
  EC50: 81.3 nM
[2]
  Efficacy: 100%
[3]
  inhibition: inactive
